Laboratory results from ChEMBL document CHEMBL4000211, “Discovery of novel polycyclic spiro-fused carbocyclicoxindole-based anticancer agents” (Eur J Med Chem, 2017).
pIC50: −log10 of the molar value.

Tests used:
[1] = system: MCF7; assay: Antiproliferative activity against human MCF7 cells after 48 hrs by MTT assay; type: functional, cell-based; settings: MCF7, 48 h
In short: (§1)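 Cells seeded at 3×10³/well and grown 24 h, then exposed 48 h to six final concentrations, twofold steps down from 30. MTT (5 mg/mL) was added for 2–4 h at 37 °C. Supernatant was removed, formazan dissolved in DMSO, and OD read at 570 nm. Results are given as IC50, or as percent inhibition where IC50 exceeds the top concentration. At least three runs.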

[2] = system: HCT-116; assay: Induction of apoptosis in human HCT116 cells assessed as necrotic cells at 12.5 uM after 48 hrs by annexin V-FITC/propidium iodide staining-based flow cytometric method (reference value: 2.29%); type: functional
In short: (§2)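 HCT116 cells seeded at 1×10⁶ cells/mL in 6-well plates for 24 h, then exposed to 0, 7.5, 10 or 12.5 μM for a further 24 h or 48 h. Cells washed twice in PBS, then stained with Annexin V-FITC plus PI (100 μg/mL stock) in binding buffer (10 mM HEPES, pH 7.4, 2.5 mM CaCl₂) for 30 min at room temperature in the dark. Early and late apoptotic fractions gated by flow cytometry.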

[3] = system: HCT-116; assay: Induction of apoptosis in human HCT116 cells assessed as late apoptotic cells at 12.5 uM after 48 hrs by annexin V-FITC/propidium iodide staining-based flow cytometric method (reference value: 1.06%); type: functional
[4] = system: A2780S; assay: Antiproliferative activity against human A2780S cells after 48 hrs by MTT assay; type: functional, cell-based; in short: as §1
[5] = system: HCT-116; assay: Cell cycle arrest in human HCT116 cells assessed as accumulation at G1 phase at 7.5 uM after 24 hrs by propidium iodide staining-based flow cytometric method (reference value: 43.79%); type: functional
[6] = system: HCT-116; assay: Cell cycle arrest in human HCT116 cells assessed as accumulation at G2 phase at 10 uM after 24 hrs by propidium iodide staining-based flow cytometric method (reference value: 26.10%); type: functional
[7] = system: A2780S; assay: Antiproliferative activity against human A2780S cells at 15 uM after 48 hrs by MTT assay relative to control; type: functional; in short: as §1
[8] = system: HCT-116; assay: Induction of apoptosis in human HCT116 cells assessed as late apoptotic cells at 10 uM after 48 hrs by annexin V-FITC/propidium iodide staining-based flow cytometric method (reference value: 1.06%); type: functional
[9] = system: HCT-116; assay: Induction of apoptosis in human HCT116 cells assessed as necrotic cells at 12.5 uM after 24 hrs by annexin V-FITC/propidium iodide staining-based flow cytometric method (reference value: 1.85%); type: functional; in short: as §2
[10] = system: HCT-116; assay: Induction of apoptosis in human HCT116 cells assessed as necrotic cells at 7.5 uM after 24 hrs by annexin V-FITC/propidium iodide staining-based flow cytometric method (reference value: 1.85%); type: functional; in short: as §2
[11] = system: HCT-116; assay: Induction of apoptosis in human HCT116 cells assessed as late apoptotic cells at 7.5 uM after 24 hrs by annexin V-FITC/propidium iodide staining-based flow cytometric method (reference value: 2.77%); type: functional
[12] = system: A2780S; assay: Antiproliferative activity against human A2780S cells at 3.75 uM after 48 hrs by MTT assay relative to control; type: functional; in short: as §1
[13] = system: HCT-116; assay: Induction of apoptosis in human HCT116 cells assessed as viable cells at 7.5 uM after 24 hrs by annexin V-FITC/propidium iodide staining-based flow cytometric method (reference value: 93.48%); type: functional; settings: HCT-116, 24 h, read-out: Activity; in short: as §2
[14] = system: HCT-116; assay: Induction of apoptosis in human HCT116 cells assessed as early apoptotic cells at 12.5 uM after 24 hrs by annexin V-FITC/propidium iodide staining-based flow cytometric method (reference value: 1.9%); type: functional
[15] = system: HCT-116; assay: Induction of apoptosis in human HCT116 cells assessed as necrotic cells at 10 uM after 48 hrs by annexin V-FITC/propidium iodide staining-based flow cytometric method (reference value: 2.29%); type: functional
[16] = system: HCT-116; assay: Cell cycle arrest in human HCT116 cells assessed as accumulation at sub G1 phase at 12.5 uM after 48 hrs by propidium iodide staining-based flow cytometric method (reference value: 0.86%); type: functional
[17] = system: HCT-116; assay: Cell cycle arrest in human HCT116 cells assessed as accumulation at S phase at 7.5 uM after 24 hrs by propidium iodide staining-based flow cytometric method (reference value: 36.43%); type: functional
[18] = system: HCT-116; assay: Induction of apoptosis in human HCT116 cells assessed as early apoptotic cells at 12.5 uM after 48 hrs by annexin V-FITC/propidium iodide staining-based flow cytometric method (reference value: 1.6%); type: functional
[19] = system: A2780S; assay: Antiproliferative activity against human A2780S cells at 30 uM after 48 hrs by MTT assay relative to control; type: functional; in short: as §1
[20] = system: HCT-116; assay: Induction of apoptosis in human HCT116 cells assessed as necrotic cells at 7.5 uM after 48 hrs by annexin V-FITC/propidium iodide staining-based flow cytometric method (reference value: 2.29%); type: functional; in short: as §2
[21] = system: HCT-116; assay: Cell cycle arrest in human HCT116 cells assessed as accumulation at G1 phase at 10 uM after 24 hrs by propidium iodide staining-based flow cytometric method (reference value: 43.79%); type: functional
[22] = system: HCT-116; assay: Induction of apoptosis in human HCT116 cells assessed as viable cells at 7.5 uM after 48 hrs by annexin V-FITC/propidium iodide staining-based flow cytometric method (reference value: 95.05%); type: functional; settings: HCT-116, 48 h, read-out: Activity; in short: as §2
[23] = system: HCT-116; assay: Cell cycle arrest in human HCT116 cells assessed as accumulation at S phase at 10 uM after 48 hrs by propidium iodide staining-based flow cytometric method (reference value: 34.83%); type: functional
[24] = system: HCT-116; assay: Induction of apoptosis in human HCT116 cells assessed as viable cells at 12.5 uM after 48 hrs by annexin V-FITC/propidium iodide staining-based flow cytometric method (reference value: 95.05%); type: functional; settings: HCT-116, 48 h, read-out: Activity; in short: as §2
[25] = system: HCT-116; assay: Induction of apoptosis in human HCT116 cells assessed as late apoptotic cells at 10 uM after 24 hrs by annexin V-FITC/propidium iodide staining-based flow cytometric method (reference value: 2.77%); type: functional
[26] = system: HCT-116; assay: Cell cycle arrest in human HCT116 cells assessed as accumulation at sub G1 phase at 10 uM after 48 hrs by propidium iodide staining-based flow cytometric method (reference value: 0.86%); type: functional
[27] = system: HCT-116; assay: Cell cycle arrest in human HCT116 cells assessed as accumulation at sub G1 phase at 7.5 uM after 24 hrs by propidium iodide staining-based flow cytometric method (reference value: 1.73%); type: functional
[28] = system: A2780/Taxol; assay: Antiproliferative activity against human A2780T cells after 48 hrs by MTT assay; type: functional, cell-based; in short: as §1
[29] = system: CT26; assay: Antiproliferative activity against mouse CT26 cells after 48 hrs by MTT assay; type: functional, cell-based; settings: CT26, 48 h; in short: as §1
[30] = system: HCT-116; assay: Induction of apoptosis in human HCT116 cells assessed as late apoptotic cells at 7.5 uM after 48 hrs by annexin V-FITC/propidium iodide staining-based flow cytometric method (reference value: 1.06%); type: functional

## C[C@@H]1Oc2ccc3ccccc3c2[C@@H]2[C@@H]1C=C(C=O)[C@@H](C)[C@]21C(=O)Nc2ccccc21
[1]
  pIC50: 4.79
[2]
  Activity: 5.28%
[3]
  Activity: 18.89%
[4]
  pIC50: 5.10
[5]
  Activity: 46.1%
[6]
  Activity: 21.05%
[7]
  inhibition at 15 µM: 61.7 to 72.4%
[8]
  Activity: 8.18%
[9]
  Activity: 2.21%
[10]
  Activity: 1.6%
[11]
  Activity: 4.71%
[12]
  inhibition at 3.75 µM: 17.7 to 24.1%
[13]
  viability at 7.5 µM: 89.9%
[14]
  Activity: 33.2%
[15]
  Activity: 2.82%
[16]
  Activity: 64.26%
[17]
  Activity: 32.56%
[18]
  Activity: 47.17%
[19]
  inhibition at 30 µM: 83.8 to 85.1%
[20]
  Activity: 2.02%
[21]
  Activity: 75.18%
[22]
  viability at 7.5 µM: 91.7%
[23]
  Activity: 18.5%
[24]
  viability at 12.5 µM: 28.6%
[25]
  Activity: 10.13%
[26]
  Activity: 32.93%
[27]
  Activity: 3.18%
[28]
  pIC50: 4.63
[29]
  pIC50: 5.02
[30]
  Activity: 2.09%
